Assays:
Type in all cases: functional
[1] = test system: Radical scavenging activity; test: Antioxidant activity assessed as DPPH free radical scavenging activity
How it was run: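 DPPH free-radical scavenging assay run on purified isolates with 400 µM DPPH. IC50 (µM) reported as the concentration giving half-maximal radical scavenging.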

[2] = test system: MCF7; test: Cytotoxicity against human MCF7 cells at 30 uM; conditions: read-out: GI
How it was run: (§1)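 MCF-7 cells grown in DMEM with 10% FBS at 37 °C and 5% CO2. Before seeding they were passaged at least twice in phenol red-free DMEM with 2 mM L-glutamine and 5% charcoal-stripped serum, then washed twice with PBS. Cells were seeded at 2 × 10^4 per well, allowed 24 h to attach, then given fresh medium with compound. After 4 days attached viable cells were Coulter-counted relative to untreated cells.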

[3] = test system: MCF7; test: Stimulation of cell proliferation in human MCF7 cells assessed as cell viability at 10 uM after 4 days relative to control; how it was run: as §1
[4] = test system: MCF7; test: Stimulation of cell proliferation in human MCF7 cells assessed as cell viability at 3.7 nM after 4 days relative to control; how it was run: as §1
[5] = test system: MCF7; test: Stimulation of cell proliferation in human MCF7 cells assessed as cell viability at 16.8 uM after 4 days relative to control; how it was run: as §1
[6] = test system: MCF7; test: Stimulation of cell proliferation in human MCF7 cells assessed as cell viability at 14 uM after 4 days relative to control; how it was run: as §1

| SMILES | IC50 [1] [µM] | other results |
| --- | --- | --- |
| COc1ccc(/C=C/C(=O)O[C@H](C(=O)O)[C@](O)(Cc2ccc(O)c(O)c2)C(=O)O)cc1OC [CIMICIFUGIC ACID G] | 37 | inhibition of growth at 30 µM [2]: 32%; fold change (FC) [3]: 1.14 |
| C[C@]12CC[C@@H]3c4ccc(O)cc4CC[C@H]3[C@@H]1CC[C@@H]2O [ESTRADIOL] | – | fold change (FC) [4]: 3.6 |
| O=C1OC[C@H](Cc2cccc(O)c2)[C@H]1Cc1cccc(O)c1 [ENTEROLACTONE] | – | fold change (FC) [5]: 1.84 |
| O=C(O)c1cc(O)c(O)c(O)c1 [GALLIC ACID] | 29.9 | – |

More lines, main results first:

| IC50 [1] [µM] | SMILES | other results |
| --- | --- | --- |
| 21 | COc1ccc(/C=C/C(=O)O[C@H](C(=O)O)[C@](O)(Cc2ccc(O)c(O)c2)C(=O)O)cc1O [CIMICIFUGIC ACID B] | – |
| 23 | O=C(/C=C/c1ccc(O)c(O)c1)O[C@H](C(=O)O)[C@](O)(Cc1ccc(O)c(O)c1)C(=O)O [FUKINOLIC ACID] | – |
| 26 | O=C1OCC(O)(C(=O)c2ccc(O)c(O)c2)/C1=C\c1ccc(O)c(O)c1 (stereo unspecified) [ACTAEALACTONE] | fold change (FC) [6]: 1.24 |
| 12 | COc1cc(/C=C/C(=O)O[C@H](C(=O)O)[C@](O)(Cc2ccc(O)c(O)c2)C(=O)O)ccc1O [CIMICIFUGIC ACID A] | – |
